From ChEMBL document CHEMBL2346637, “Effects of alkyl side chain modification of coenzyme Q10 on mitochondrial respiratory chain function and cytoprotection” (Bioorg Med Chem, 2013)

Tests used:
[1] = Effect on cellular respiration in rat RGC5 cells assessed as increase in mitochondrial oxygen consumption at 3 uM after 24 hrs by fluorescence assay relative to vehicle-treated control; format: functional
Summary of the method: (§1)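 RGC-5 cells (DMEM, 10% FBS, phenol-red free) at 70,000 per well in 384-well oxygen biosensor plates, allowed to attach 20–30 min. Compounds added from DMSO stock via PBS dilution, final 3 or 10 µM, 0.1% DMSO. Six vehicle and six FCCP wells per plate. Incubated at 37 °C, 5% CO₂ for 1.5 or 24 h. Fluorescence read at 485/630 nm and expressed as fold change over vehicle at each time point. Two-tailed t test.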

[2] = species: Bos taurus; assay: Inhibition of NADH oxidase in bovine heart submitochondrial particles at 10 uM after 5 mins by spectrophotometric analysis relative to untreated control; parameters: scale not given: the % may be the effect or the level left
Summary of the method: (§2)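 Bovine heart SMPs, stored in 0.25 M sucrose/10 mM Tris–HCl pH 7.4, were assayed at 30 µg protein/mL in 50 mM Hepes pH 7.5 with 5 mM MgCl₂ at 30 °C. SMPs pre-equilibrated with inhibitor for 5 min. NADH oxidation followed at 340 nm (ε 6.22 mM⁻¹ cm⁻¹). Initial rates taken from the linear trace and expressed relative to untreated control.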

[3] = species: Bos taurus; assay: Inhibition of NADH oxidase in bovine heart submitochondrial particles at 5 uM after 5 mins by spectrophotometric analysis relative to untreated control; parameters: scale not given: the % may be the effect or the level left; summary of the method: as §2
[4] = tested on: CCRF-CEM; assay: (§3) Blockade of diethyl maleate-induced mitochondrial membrane potential collapse in human CEM cells assessed as cells with intact mitochondrial membrane potential at 0.5 uM incubated for 16 hrs prior to diethyl maleate challenge measured after 120 mins by TMRM-based flow cytometric analysis (reference value: 12%); format: functional
Summary of the method: (§4)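 Pretreatment: CEM cells (5 × 10⁵) with or without compound for 16 h, then 5 mM DEM for 120 min. Cells washed and resuspended in PBS with glucose, stained with 250 nM TMRM for 15 min at 37 °C in the dark, washed, and read at once by flow cytometry (488 nm excitation, FL2-H). 10,000 events per run. Percentage of cells with intact potential taken from the top-right quadrant. FCCP served as depolarized control. Means ± SEM of three independent experiments in duplicate.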

[5] = tested on: CCRF-CEM; assay: Cytoprotective effect in human CEM cells assessed as reduction of diethyl maleate-induced oxidative stress measured cell viability at 0.5 uM incubated for 17 hrs prior to diethyl maleate challenge measured after 6 hrs by trypan blue exclusion assay relative to untreated control; format: functional
Summary of the method: (§5)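 CEM cells seeded at 5 × 10⁵ cells/mL with compound and held 17 h at 37 °C, 5% CO₂. Oxidative stress then induced with 5 mM DEM for 6 h. Viability counted on a hemocytometer by 0.4% trypan blue exclusion and expressed as percent of untreated control (untreated = 100%). Means ± S.E.M., n = 3.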

[6] = Effect on cellular respiration in rat RGC5 cells assessed as increase in mitochondrial oxygen consumption at 10 uM after 1.5 hrs by fluorescence assay relative to vehicle-treated control; format: functional; summary of the method: as §1
[7] = tested on: CCRF-CEM; assay: as §3, with “1” for “0.5”; format: functional; summary of the method: as §4
[8] = tested on: CCRF-CEM; assay: Antioxidant activity in human CEM cells assessed as suppression of diethyl maleate-induced ROS production at 2.5 uM incubated for 16 hrs prior to diethyl maleate challenge measured after 1 hr by DCFH-DA staining-based flow cytometric analysis relative to untreated control; format: functional
Summary of the method: (§6)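 CEM cells (5 × 10⁵ in 1 mL) preincubated with compound 16 h at 37 °C, 5% CO₂; then 5 mM DEM for 1 h. Cells washed in PBS and loaded with 10 µM DCFH-DA for 25 min at 37 °C in the dark, then washed twice. Read by flow cytometry, 488 nm excitation, FL1-H 530 nm channel, 10,000 events after debris gating.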

[9] = Effect on cellular respiration in rat RGC5 cells assessed as increase in mitochondrial oxygen consumption at 3 uM after 1.5 hrs by fluorescence assay relative to vehicle-treated control; format: functional; summary of the method: as §1
[10] = tested on: CCRF-CEM; assay: Cytoprotective effect in human CEM cells assessed as reduction of diethyl maleate-induced oxidative stress measured cell viability at 1 uM incubated for 17 hrs prior to diethyl maleate challenge measured after 6 hrs by trypan blue exclusion assay relative to untreated control; format: functional; summary of the method: as §5
[11] = species: Bos taurus; assay: Inhibition of NADH oxidase in bovine heart submitochondrial particles at 1 uM after 5 mins by spectrophotometric analysis relative to untreated control; parameters: scale not given: the % may be the effect or the level left; summary of the method: as §2
[12] = Effect on cellular respiration in rat RGC5 cells assessed as increase in mitochondrial oxygen consumption at 10 uM after 24 hrs by fluorescence assay relative to vehicle-treated control; format: functional; summary of the method: as §1
[13] = tested on: CCRF-CEM; assay: Cytoprotective effect in human CEM cells assessed as reduction of diethyl maleate-induced oxidative stress measured cell viability at 5 uM incubated for 17 hrs prior to diethyl maleate challenge measured after 6 hrs by trypan blue exclusion assay relative to untreated control; format: functional; summary of the method: as §5
[14] = species: Bos taurus; assay: Inhibition of NADH-ubiquinone oxidoreductase activity in bovine heart submitochondrial particles using coenzyme Q1 as substrate after 5 mins by spectrophotometric analysis relative to untreated control
Summary of the method: (§7)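 Twelve micrograms of bovine heart SMPs incubated 5 min at 39 °C with compound in 50 mM phosphate buffer, pH 7.4, with 0.25 M sucrose, 1 mM MgCl₂, antimycin A and 2 mM KCN. Reaction started with NADH and coenzyme Q₁ (each 50 µM). Decrease in NADH absorbance read at 340 nm. IC₅₀ and maximum achievable inhibition reported.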

[15] = tested on: CCRF-CEM; assay: Cytoprotective effect in human CEM cells assessed as reduction of diethyl maleate-induced oxidative stress measured cell viability at 0.1 uM incubated for 17 hrs prior to diethyl maleate challenge measured after 6 hrs by trypan blue exclusion assay relative to untreated control; format: functional; summary of the method: as §5
[16] = Inhibition of NADH-ubiquinone oxidoreductase activity in bovine heart submitochondrial particles using coenzyme Q1 as substrate after 5 mins by spectrophotometric analysis; parameters: species or system Bos taurus; summary of the method: as §7
[17] = tested on: CCRF-CEM; assay: Antioxidant activity in human CEM cells assessed as suppression of diethyl maleate-induced ROS production at 1 uM incubated for 16 hrs prior to diethyl maleate challenge measured after 1 hr by DCFH-DA staining-based flow cytometric analysis relative to untreated control; format: functional; summary of the method: as §6

| SMILES | fold change (FC) [1] | activity [2] | activity [3] | Activity [4] | Activity [5] | fold change (FC) [6] | Activity [7] | Activity [8] | fold change (FC) [9] | Activity [10] | activity [11] | fold change (FC) [12] | Activity [13] | Imax [14] | Activity [15] | IC50 [16] | Activity [17] |
| --- | --- | --- | --- | --- | --- | --- | --- | --- | --- | --- | --- | --- | --- | --- | --- | --- | --- |
| COC1=C(OC)C(=O)C(CCCCCCCCCCC2CCCCC2)=C(C)C1=O | 1.06 | 78.7% | 81.9% | 84% | 83% | 1.21 | 91% | 100% | 1.17 | 87% | 88.3% | 1.51 | 93% | 55.4% | 76% | 14.9 µM | 100% |
| COC1=C(OC)C(=O)C(CCCCCCCCCCN=[N+]=[N-])=C(C)C1=O | 1.68 | 64% | 75% | 50% | 21% | 0.97 | 65% | 87% | 1.01 | 72% | 89.8% | 1.01 | 92% | – | 11% | > 30 µM | 71% |
| CCCCCCCCCCCCCCCC1=C(C)C(=O)C(OC)=C(OC)C1=O | 1.49 | 59.7% | 66.3% | 86% | 87% | 1.15 | 92% | 100% | 1.14 | 90% | 85.2% | 1.52 | 94% | – | 82% | > 30 µM | 100% |
| COC1=C(OC)C(=O)C(CCCCCCCCCCO)=C(C)C1=O [IDEBENONE] | 0.98 | 13.4% | 20.3% | 35% | 38% | 0.99 | 59% | 65% | 1.12 | 71% | 58.3% | 0.98 | 74% | 75% | 25% | 5.8 µM | 45% |
| COC1=C(OC)C(=O)C(CCCCCCCCC(C)(C)C)=C(C)C1=O | 1.55 | 36.2% | 50.6% | 70% | 43% | 1.05 | 85% | 100% | 1.08 | 72% | 68.3% | 1.16 | 93% | 69% | 9% | 14.7 µM | 88% |
| CCCCCCCCCCC1=C(C)C(=O)C(OC)=C(OC)C1=O [DECYLUBIQUINONE] | 0.99 | 61.5% | 83.3% | 78% | 62% | 1.2 | 88% | 95% | 1.19 | 79% | 93.5% | 1.08 | 87% | – | 69% | > 30 µM | 80% |
